Consider four compounds from ChEMBL document CHEMBL1158585, “Oploxynes A and B, polyacetylenes from the stems of Oplopanax elatus” (J Nat Prod, 2010).

The source made the active and inactive calls. The rule behind the calls is not given here.

The subject of assay [1] is RAW264.7. The assay can be described thus: Cytotoxicity in mouse RAW264.7 cells. The class given is cell-based.
Assay [2] deals with RAW264.7. In words: Antiinflammatory activity in lipopolysaccharide-induced mouse RAW264.7 cells assessed as inhibition of nitric oxide production after 20 to 24 hrs by Griess method. The class given is functional, cell-based. Summed up:
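RAW264.7 cells seeded at 1 × 10⁵ cells/well and left 6 h to attach, then given phenol red-free medium with 1 µg/mL E. coli LPS (strain 055:B5), with or without compound, for 20-24 h. Compounds were serially diluted. Supernatant nitrite read by Griess reagent, absorbance at 540 nm, against a NaNO₂ standard curve. Control got 0.5% (v/v) DMSO. Triplicate wells.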

The subject of assay [3] is RAW264.7. The assay can be described thus: Antiinflammatory activity in lipopolysaccharide-induced mouse RAW264.7 cells assessed as inhibition of prostaglandin E2 production after 20 to 24 hrs. The assay is classed as functional, cell-based. Summed up:
(§1)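 PGE₂ made from endogenous arachidonic acid was measured with a commercial PGE₂ parameter assay kit, following the manufacturer's protocol.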

Assay [4] deals with RAW264.7. The assay can be described thus: Antiinflammatory activity in lipopolysaccharide-induced mouse RAW264.7 cells assessed as inhibition of prostaglandin E2 production at 8 uM after 24 hrs. The assay is classed as functional, cell-based. Summed up:
as §1

For assay [5], the system named is RAW264.7. In words: Antiinflammatory activity in lipopolysaccharide-induced mouse RAW264.7 cells assessed as inhibition of nitric oxide production at 8 uM after 24 hrs by Griess method. The class given is functional, cell-based. Put shortly:
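RAW264.7 cells seeded at 1 × 10⁵ cells/well and left 6 h to attach, then exposed to compound at 8 µM for 24 h in phenol red-free medium with 1 µg/mL E. coli LPS (strain 055:B5). Supernatant nitrite read by Griess reagent at 540 nm against a NaNO₂ standard curve. Control got 0.5% (v/v) DMSO. Triplicate wells.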
(Griess reagent forms a coloured azo dye with nitrite.)

As to `C=CC(O)C#CC#C[C@@H](O)/C=C\CCCCCCC` (mixture of isomers), the values for the IC50 in assay [1], in assay [2] and in assay [3] were 3770 nM, 1280 nM and 1540 nM, respectively.

As to `CCCCCCC/C=C\[C@H](O)C#CC#C[C@@H](O)CC` [OPLOPANDIOL], the inhibition result in assay [4] and in assay [5] was “Active” each time. The concentration for half-maximal inhibition (IC50) was > 40000 nM in assay [1], 2720 nM in assay [2] and 2990 nM in assay [3].

On to `CCCCCCC[C@@H]1O[C@@H]1[C@H](O)C#CC#C[C@@H](O)CC` [OPLOXYNE A], for which the inhibition result in assay [4] and in assay [5] was “Active” throughout. Further, the results for the IC50 in assay [1], in assay [2] and in assay [3] were > 40000 nM, 1980 nM and 3080 nM, respectively.

Consider `CCCCCCC[C@@H](OC)[C@H](O)[C@H](O)C#CC#C[C@@H](O)CC` [OPLOXYNE B], for which the IC50 in assay [1], in assay [2] and in assay [3] was > 40000 nM in each case.

One may read the IC50 as the concentration that gives 50% inhibition.
